Shown are actives, neighbours in structure and some others; about 9.2% of the full set was active somewhere.
HCT116 bCat-KO = beta-catenin-lacking colon tumor cell growth suppression. HCT116 beta-catenin knockout viability, CellTiter-Glo, 60 h; active compounds read low. viability, % at 10 µM. 1.5% of 140,000 active;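 active = viability at or under a set limit, the compound median less 4 SD, cut at about 6% in these data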;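 also: 0% = Hyamine 1622 control at 20 µM and 100% = untreated cell control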
Dynein transport = dynein cargo transport inhibition; 3617.4 mouse cells, GR-EGFP nuclear translocation imaging; test concentration mostly 20 µM; stimulated with dexamethasone, 1 µM; active compounds read low; z-score, hits read low; 0.47% of 220,000 active; AID 1381;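 active = plate z-score of nuclear minus cytoplasmic receptor signal below a set negative limit, without overly bright fluorescence or cell loss, cut at about -3.5 in these data, passing the limit was not always enough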;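 also: z-score of nuclear minus cytoplasmic ring GR-EGFP intensity difference per well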
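Buffer or medium – tet-free medium with charcoal-stripped serum · Signal – automated 10x imaging of fixed Hoechst-stained cells · Also added – dexamethasone agonist, 1.0 µM final, for 30 min · Incubation – induction 48 h, compound 1 h, agonist 30 min · Read-out – GR-EGFP nuclear translocation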
Autophagy HCS = modulators of autophagy; 0.98% of 190,000 active; AID 463193; calls only at 10 µM (by protocol); MEF GFP-LC3 puncta imaging; test concentration mostly 10 µM;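 active = percentage of spot-positive cells more than 3 SD above its plate mean, without a fluorescence outlier flag or 80% toxicity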;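 also: spot-positive cell cutoff set from DMSO-treated cells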
L major viab = inhibitors of Leishmania major promastigote growth; Leishmania major promastigotes, resazurin fluorescence viability; inhibition, % at 10 µM; 9% of 200,000 active; AID 1063; in the data active = inhibition above about 50%;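 also: promastigotes grown with compound for 44 hours at 28 °C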
PTEN del growth = PTEN-deleted cell growth suppression; HCT116 PTEN-null viability, CellTiter-Glo, 60 h; active compounds read low; viability, % at 10 µM; 1.2% of 140,000 active; AID 827;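 active = viability at or below a set limit, 4 SD under the median of all tested compounds, cut at about 3.7% in these data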;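 also: PTEN knockout HCT116 line with beta catenin targeted HCT116 as companion control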
Active calls of the source: *; i = inactive; · = not tested or not shown; + = active, no number.

SMILES | HCT116 bCat-KO | Dynein transport | Autophagy HCS | L major viab | PTEN del growth
COc1ccc(C(c2nnnn2CC2CCCO2)N2CCN(c3ccccc3)CC2)cc1 (centres undefined) | 99 | 0.29 | i | -2 | 100
CCC(C)C(NC(=O)C1CCC(C)CC1)C(=O)NC1CCN(Cc2ccccc2)CC1 (centres undefined) | · | -0.19 | i | -8 | ·
O=C(NCc1nc(-c2ccccc2)no1)c1ccc2c(c1)OCO2 | 103 | -0.51 | i | -5 | 89
Cc1cc(-c2n[nH]c(=S)n2-c2ccc(F)cc2)nn1C | · | -0.054 | i | 1 | ·
COc1cc2cc(CN(CCc3ccccc3C)C(=S)NCCCN(C)C)c(=O)[nH]c2cc1OC | 2.2* | 0.17 | i | 78* | 1.8*
CCc1cccc(OCCN2CCCC2)c1 | 96 | 0.099 | i | 32 | 95
COc1ccc(CNc2ncnc3c2[nH]c2ccccc23)cc1 | · | -0.77 | · | · | ·
COc1ccc(-c2[nH]c(-c3ccc(F)cc3)nc2SCC(=O)NC2CCCC2)cc1 | 89 | 0.1 | i | 77* | 84
CCOc1ccc(C(=O)Nc2cc(C)c3c(=O)oc4ccccc4c3n2)cc1 | 83 | -0.93 | + | -1 | 91
Cc1cc(C)n(-c2cc(N3CCN(S(=O)(=O)c4ccc5ccccc5c4)CC3)ccc2[N+](=O)[O-])n1 | 73 | -0.018 | i | 59* | 79
Cc1nonc1C(=O)N/N=C/c1ccc([N+](=O)[O-])o1 | · | -0.58 | i | 94* | ·
CC(=O)c1ccc(S(=O)(=O)N2CCN(c3ccccc3F)CC2)cc1 | · | -0.0042 | i | -4 | ·
COc1cc(C)nc(Oc2ccc(OCCOc3ccc(C)cc3)nn2)n1 | 89 | 0.2 | i | 8 | 94
O=C(N(c1ccccc1)c1ccccc1)N(c1ccccc1)c1ccccc1 | · | -0.62 | · | · | ·
CCCCn1c(-c2ccccc2)nc2c(=O)n(C)c(=O)[nH]c21 | 93 | 0.1 | i | -8 | 103
Cc1c(C(=O)NCc2cccnc2)sc2nc(-c3ccc(F)cc3)cn12 | 82 | -0.96 | i | 96* | 83
COc1ccccc1/C=C(/C(=O)OCC(=O)NCc1ccccc1)c1ccccc1 | 81 | -0.61 | i | 62* | 86
O=c1ccn(CCCBr)c(=O)[nH]1 | · | -0.29 | · | · | ·
COc1ccc(N=C2O/C(=C/c3sc(=S)n(CC4CCCO4)c3O)N=C2C#N)cc1 (centres undefined) | · | -1.4 | · | · | ·
Cc1nn(-c2ccccc2)c2sc(C(=O)OCc3nnc(-c4ccccc4)o3)cc12 | 105 | 1.4 | i | -1 | 108
Cn1cc(-c2ccccc2C(N)=O)c(=O)c2cc(Cl)ccc21 | · | -0.36 | i | 73* | ·
CC(C)(C)OC(=O)COc1cc(OCC(=O)OC(C)(C)C)c2c(=O)cc(-c3ccccc3)oc2c1 | 1.5* | 0.2 | i | 50* | 1.7*
CCOC(=O)N1CCN(c2c(N3CCN(c4cccc(C)c4C)CC3)c(=O)c2=O)CC1 | 92 | -0.16 | + | -4 | 101
O=C(Cn1cnc2ccccc2c1=O)Nc1nnc(SCc2ccc(Cl)cc2)s1 | · | 1.9 | · | · | ·
COc1cccc(NC(=O)Cc2nc(-c3ccccc3)sc2-c2ccc(C)cc2)c1 | 72 | 0.65 | i | 49 | 63
SMILES | HCT116 bCat-KO | Dynein transport | Autophagy HCS | L major viab | PTEN del growth
COC(=O)c1ccc(COn2nnc3ccccc32)cc1 | · | 1.7 | i | 7 | ·
O=C(N/N=C/C(Br)=C\c1ccccc1)c1n[nH]c2c1CCC2 | 3.9* | 2.7 | + | 54* | 2.2*
O=C(NCCc1ccncc1)Nc1ccc(Cl)c(Cl)c1 | · | 0.49 | i | 96* | ·
CCCc1nc(SCc2cccnc2)c2c(=O)n(C)c(=O)n(C)c2n1 | 88 | -0.29 | · | 84* | 85
CN1CCN(CC(O)COc2ccc(Cl)cc2)CC1 (centres undefined) | 91 | -0.46 | i | 86* | 101
COc1ccc(CNC(=O)c2c(C)oc3c2C(=O)c2ccccc2C3=O)cc1 | 1.3* | -0.66 | i | 31 | 1.3*
CCOC(=O)c1c(CSC(=N)N)n(-c2ccccc2)c2cc(Br)c(OC(C)=O)cc12 | · | -2.5 | · | · | ·
COc1ccc(NC(=S)NC(NC(=O)c2ccc(Cl)cc2Cl)C(Cl)(Cl)Cl)c([N+](=O)[O-])c1 (centres undefined) | 99 | -0.6 | + | 12 | 104
O=C(OCn1ncc(Br)c(Br)c1=O)c1ccccc1Cl | 1.5* | -1.4 | i | 101* | 2.0*
CC1CCN(C(=O)CSc2ccc(-c3ccc(F)cc3)nn2)CC1 | 108 | 0.18 | i | 20 | 103

From PubChem BioAssay
